According to ChEMBL document CHEMBL1130393, “Antitumor agents. 178. Synthesis and biological evaluation of substituted 2-aryl-1,8-naphthyridin-4(1H)-ones as antitumor agents that inhibit tubulin polymerization” (J Med Chem, 1997):

Tests used:
[1] = test system: Panel renal (Carcinoma cell lines); assay: log molar concentration required to cause total growth inhibition of renal tumor cell lines; format: functional; conditions: Homo sapiens, read-out: Log TGI (converted)
Procedure, shortened: (§1)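 TGI from the NCI 60 human tumor cell line in vitro screen: log of the molar drug concentration causing total growth inhibition, reported for the named cell panel.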

[2] = test system: Panel prostate (Carcinoma cell lines); assay: log molar concentration required to cause total growth inhibition of prostate tumor cell lines; format: functional; conditions: Homo sapiens, read-out: Log TGI (converted); procedure, shortened: as §1
HL-60 [3] = assay: In vitro antitumor activity against HL-60(TB) tumor cell lines; format: functional; conditions: Homo sapiens
U-251 [4] = assay: In vitro antitumor activity against U-251 tumor cell lines; format: functional; conditions: Homo sapiens
NCI-H460 [5] = assay: In vitro antitumor activity against NCI-H460 tumor cell lines; format: functional; conditions: Homo sapiens
CAKI-1 [6] = assay: In vitro antitumor activity against CAKI-1 tumor cell lines; format: functional; conditions: Homo sapiens
PC-3 [7] = assay: In vitro antitumor activity against PC-3 tumor cell lines; format: functional; conditions: Homo sapiens
[8] = test system: Panel CNS (Carcinoma cell lines); assay: log molar concentration required to cause total growth inhibition of CNS cancer tumor cell lines; format: functional; conditions: Homo sapiens, read-out: Log TGI (converted); procedure, shortened: as §1
Tubulin (Bos taurus) = Tubulin (Bos taurus) (UniProt Q6B856+Q862L2+Q862F3); assay: Inhibition of radiolabeled colchicine binding to tubulin; format: protein assay; parameters: concentration or dose not given beside the values; conditions: concentration not given here
Procedure, shortened: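 Measured by DEAE-cellulose filter binding. The 0.1 mL mixture held bovine brain tubulin 1.0 µM, 1.0 M monosodium glutamate (pH 6.6), 1 mM MgCl2, 0.1 mM GTP, 5.0 µM [3H]colchicine, 5% DMSO and inhibitor at 5.0 µM. It was incubated 20 min at 37 °C, filtered through two DEAE-cellulose papers, washed with water and counted by liquid scintillation.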

NSCLC = assay: log molar concentration required to cause total growth inhibition of non-small cell lung tumor cell lines; format: functional; conditions: Homo sapiens, read-out: Log TGI (converted); procedure, shortened: as §1
Tubulin = Tubulin (Bos taurus, UniProt Q6B856+Q862L2+Q862F3); assay: Inhibition of tubulin polymerization; format: functional
MDA-N [9] = assay: In vitro antitumor activity against MDA-N tumor cell lines; format: functional; conditions: Homo sapiens
Tumor Cell line [10] = assay: log molar concentration required to cause total growth inhibition of NCI 's human tumor cell lines; format: functional; conditions: read-out: Log TGI (converted)
Procedure, shortened: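 NCI 60 human tumor cell line in vitro screen. TGI is the log molar concentration giving total growth inhibition, calculated from all cell lines tested.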

HCT-116 [11] = assay: In vitro antitumor activity against HCT116 tumor cell lines; format: functional; conditions: Homo sapiens
Melanoma tumor cell line [12] = assay: log molar concentration required to cause total growth inhibition of melanomic tumor cell lines; format: functional; conditions: Homo sapiens, read-out: Log TGI (converted); procedure, shortened: as §1
OVCAR-3 [13] = assay: In vitro antitumor activity against OVCAR-3 tumor cell lines; format: functional; conditions: Homo sapiens
Tumor Cell line [14] = assay: In vitro antitumor activity against NCI 's human tumor cell lines; format: functional; conditions: read-out: Average log GI50 (converted)
Procedure, shortened: (§2)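 NCI in vitro screen of 60 human tumor cell lines. […] The value is calculated from all cell lines tested.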

[15] = test system: Panel breast (Carcinoma cell lines); assay: log molar concentration required to cause total growth inhibition of breast tumor cell lines; format: functional; conditions: Homo sapiens, read-out: Log TGI (converted); procedure, shortened: as §1
[16] = test system: Panel ovarian (Carcinoma cell lines); assay: log molar concentration required to cause total growth inhibition of ovarian tumor cell lines; format: functional; conditions: Homo sapiens, read-out: Log TGI (converted); procedure, shortened: as §1
SF-295 [17] = assay: In vitro antitumor activity against SF-295 tumor cell lines; format: functional; conditions: Homo sapiens
Leukemic tumor cell line = assay: (§3) log molar concentration required to cause total growth inhibition of leukemic tumor cell lines; format: functional; conditions: Homo sapiens, read-out: Log TGI (converted); procedure, shortened: as §1
SK-MEL-5 [18] = assay: In vitro antitumor activity against SK-MEL-5 tumor cell lines; format: functional; conditions: Homo sapiens
MDA-MB-435 [19] = assay: In vitro antitumor activity against MDA-MB-435 NCI 's human tumor cell lines; format: functional
[20] = test system: Panel colon (Carcinoma cell lines); assay: log molar concentration required to cause total growth inhibition of colon tumor cell lines; format: functional; conditions: Homo sapiens, read-out: Log TGI (converted); procedure, shortened: as §1
[21] = test system: Panel CNS (Carcinoma cell lines); assay: log molar concentration required to cause total growth inhibition of CNS cancer cell lines; format: functional; conditions: Homo sapiens, read-out: Log TGI (converted); procedure, shortened: as §1
Melanoma tumor cell line [22] = assay: log molar concentration required to cause total growth inhibition of melanomicell lines; format: functional; conditions: Homo sapiens, read-out: Log TGI (converted); procedure, shortened: as §1
leukaemia cell line = assay: as §3; format: functional; conditions: Homo sapiens, read-out: Log TGI (converted); procedure, shortened: as §1
PC-3 [23] = assay: in vitro antitumor activity against PC-3 tumor cell lines; format: functional; conditions: Homo sapiens
HL-60 [24] = assay: in vitro antitumor activity against HL-60(TB) tumor cell lines; format: functional; conditions: Homo sapiens
SF-295 [25] = assay: in vitro antitumor activity against SF-295 tumor cell lines; format: functional; conditions: Homo sapiens
MDA-N [26] = assay: in vitro antitumor activity against MDA-N tumor cell lines; format: functional; conditions: Homo sapiens
HCT-116 [27] = assay: in vitro antitumor activity against HCT116 tumor cell lines; format: functional; conditions: Homo sapiens
Tumor Cell line [28] = assay: in vitro antitumor activity against NCI 's human tumor cell lines; format: functional; conditions: read-out: Average log GI50 (converted); procedure, shortened: as §2
CAKI-1 [29] = assay: in vitro antitumor activity against CAKI-1 tumor cell lines; format: functional; conditions: Homo sapiens
MDA-MB-435 [30] = assay: in vitro antitumor activity against MAD-MB-435NCI 's human tumor cell lines; format: functional
OVCAR-3 [31] = assay: in vitro antitumor activity against OVCAR-3 tumor cell lines; format: functional; conditions: Homo sapiens
SK-MEL-5 [32] = assay: in vitro antitumor activity against SK-MEL-5 tumor cell lines; format: functional; conditions: Homo sapiens
NCI-H460 [33] = assay: in vitro antitumor activity against NCI-H460 tumor cell lines; format: functional; conditions: Homo sapiens
U-251 [34] = assay: in vitro antitumor activity against U-251 tumor cell lines; format: functional; conditions: Homo sapiens

Compound	TGI [1] [nM]	TGI [2] [nM]	GI50 (HL-60 [3]) [nM]	GI50 (U-251 [4]) [nM]	GI50 (NCI-H460 [5]) [nM]	GI50 (CAKI-1 [6]) [nM]	GI50 (PC-3 [7]) [nM]	inhibition (Tubulin (Bos taurus)) [%]	TGI (NSCLC) [nM]	IC50 (Tubulin) [nM]	GI50 (MDA-N [9]) [nM]	TGI (Tumor Cell line [10]) [nM]	GI50 (HCT-116 [11]) [nM]	GI50 (OVCAR-3 [13]) [nM]	GI50 (Tumor Cell line [14]) [nM]	TGI [15] [nM]	TGI [16] [nM]	GI50 (SF-295 [17]) [nM]	GI50 (SK-MEL-5 [18]) [nM]	GI50 (MDA-MB-435 [19]) [nM]	further results
Cc1ccnc2nc(-c3cccc(Cl)c3)cc(O)c12	69200	2340	< 10	52.5	38.9	33.1	15.5	32	100000	1000	11.8	25700	15.8	31.6	158	813	27500	40.7	41.7	< 10	TGI [8]: 18200 nM; TGI (Melanoma tumor cell line [12]): 70800 nM; TGI (Leukemic tumor cell line): 100000 nM; TGI [20]: 12000 nM
Cc1ccc2c(=O)cc(-c3cccc(F)c3)[nH]c2n1	64600	1580	22.4	38	33.1	45.7	34.7	41	5750	530	14.4	4680	28.2	19.5	42.7	575	10200	28.8	22.4	12.3	TGI [21]: 2240 nM; TGI (Melanoma tumor cell line [12]): 24000 nM; TGI (Leukemic tumor cell line): 2750 nM; TGI [20]: 550 nM
Cc1cnc2[nH]c(-c3cccc(F)c3)cc(=O)c2c1	55000	692	20.4	40.7	38.9	28.2	34.7	43	16200	630	11.8	5130	24	13.5	50.1	537	26900	27.5	28.2	< 10	TGI [8]: 3090 nM; TGI (Melanoma tumor cell line [12]): 32400 nM; TGI (Leukemic tumor cell line): 2690 nM; TGI [20]: 324 nM
Cc1cnc2[nH]c(-c3cccc(Cl)c3)cc(=O)c2c1	87100	> 100000	30.9	69.2	50.1	42.7	> 100000	33	44700	720	> 100000	30900	30.2	22.4	269	12900	15800	25.1	70.8	< 10	TGI [21]: 1910 nM; TGI (Melanoma tumor cell line [22]): 47900 nM; TGI (leukaemia cell line): 72400 nM; TGI [20]: 9550 nM
Cc1cc(C)c2c(O)cc(-c3cccc(Cl)c3)nc2n1	58900	3090	74.1	295	224	204	27.5	22	> 100000	770	19.1	26300	170	170	347	1230	30200	47.9	117	13.2	TGI [21]: 5010 nM; TGI (Melanoma tumor cell line [12]): 72400 nM; TGI (Leukemic tumor cell line): 81300 nM; TGI [20]: 28800 nM
Cc1cccc(-c2cc(O)c3cccnc3n2)c1	–	–	–	–	–	–	–	–	–	3300	–	–	–	–	–	–	–	–	–	–	GI50 (PC-3 [23]): 42.7 nM; GI50 (HL-60 [24]): 19.1 nM; GI50 (SF-295 [25]): 37.1 nM; GI50 (MDA-N [26]): < 10 nM; GI50 (HCT-116 [27]): 22.4 nM; GI50 (Tumor Cell line [28]): 95.5 nM; GI50 (CAKI-1 [29]): 37.1 nM; GI50 (MDA-MB-435 [30]): < 10 nM; GI50 (OVCAR-3 [31]): 41.7 nM; GI50 (SK-MEL-5 [32]): 25.7 nM; GI50 (NCI-H460 [33]): 25.7 nM; GI50 (U-251 [34]): 44.7 nM
Cc1ccc2c(O)cc(-c3cccc(Cl)c3)nc2n1	> 100000	> 100000	28.8	64.6	41.7	41.7	> 100000	38	24500	890	> 100000	21400	25.7	< 10	170	3800	10500	22.9	31.6	< 10	TGI [21]: 1950 nM; TGI (Melanoma tumor cell line [12]): 69200 nM; TGI (Leukemic tumor cell line): > 100000 nM; TGI [20]: 3090 nM
Cc1cc(C)c2c(O)cc(-c3cccc(F)c3)nc2n1	49000	49000	37.1	64.6	53.7	35.5	61.7	29	2510	740	12.9	5620	< 10	18.2	85.1	1000	5500	33.1	37.1	< 10	TGI [21]: 9770 nM; TGI (Melanoma tumor cell line [12]): 13800 nM; TGI (Leukemic tumor cell line): 2450 nM; TGI [20]: 1170 nM
